Assay outcomes (PubChem)
LEDGF integ inh: blockers of LEDGF/p75-dependent integrase strand transfer – biochemical, TR-FRET, high throughput, primary screen | HIV-1 integrase (with human LEDGF/p75) | TR-FRET IN-LEDGF/p75 DNA integration, Eu/Cy5 | inhibition, % at 3.7 µM | 370,000 tested, 0.64% active | AID 743269, 2014;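 active = inhibition above the screen-wide mean plus 3 SD, cut at about 13% in these data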;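 also: signal is the Cy5 over europium emission ratio at 671 and 618 nm; 0% = plate median of compound wells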
UHRF1 binding: UHRF1 methylated DNA binding inhibitors, primary screen, counter-screen for MBD2 inhibitor project, biochemical, TR-FRET, human UHRF1, single concentration | E3 ubiquitin-protein ligase UHRF1 (Homo sapiens), Q96T88 | UHRF1 binding to methylated oligo | inhibition, % at 4.4 µM | 370,000 tested, 0.75% active; in the data active = inhibition above about 21%;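 also: UHRF1 SRA domain binding a hemimethylated CpG hairpin DNA probe; 0% = median of test compound wells and 100% = reference inhibitor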
core dimer inh: inhibitors of HCV core protein dimerization, primary screen, biochemical, TR-FRET, high-throughput; TR-FRET GST/Flag-core106 dimerization, 1536-well; inhibition, % at 5 µM; 300,000 tested, 0.33% active;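 active = inhibition above the mean of all tested compounds plus 3 SD, set per screening campaign, cut at about 45% in these data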
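Assay system: GST-tagged and Flag-tagged HCV core protein residues 1-106 / Times: compound-protein-antibody incubation 4 h at 22.5 °C / Signal: time-resolved FRET, ex 340 nm, em 617 and 671 nm / Evaluation: % inhibition based on acceptor/donor emission ratio / Benchmarks: wells lacking GST-core106 and wells with excess unlabelled core106 / Repeats: singlicate, one well per compound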
MBD2 DNA inh: inhibitors of MBD2 binding to methylated DNA, primary screen, biochemical, TR-FRET, DNA-binding domain, human; 370,000 tested, 0.31% active; inhibition, % at 4.4 µM; Methyl-CpG-binding domain protein 2 (Homo sapiens), Q9UBB5; MBD2 binding to methylated oligonucleotide; AID 686964, 2013; in the data active = inhibition above about 13%
Target sequence (Q9UBB5 whole entry, looked up, the tested form may be a part): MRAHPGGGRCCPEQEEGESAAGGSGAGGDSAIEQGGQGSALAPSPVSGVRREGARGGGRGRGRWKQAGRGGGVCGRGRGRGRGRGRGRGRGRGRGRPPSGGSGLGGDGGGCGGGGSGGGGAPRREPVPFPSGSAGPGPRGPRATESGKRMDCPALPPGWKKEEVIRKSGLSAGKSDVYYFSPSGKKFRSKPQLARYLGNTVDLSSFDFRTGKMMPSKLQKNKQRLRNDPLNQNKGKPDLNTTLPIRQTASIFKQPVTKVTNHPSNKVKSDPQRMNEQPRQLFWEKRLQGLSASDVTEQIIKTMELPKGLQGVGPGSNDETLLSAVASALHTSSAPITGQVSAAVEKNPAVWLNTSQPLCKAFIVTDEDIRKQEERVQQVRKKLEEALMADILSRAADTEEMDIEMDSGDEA
TDP2 inh: human TDP2 enzyme inhibitors, primary screen, biochemical, epi absorbance, recombinant enzyme. T5PNP hydrolysis, p-nitrophenol absorbance 415 nm. inhibition, % at 12.8 µM. 370,000 tested, 0.34% active. AID 720702, 2013;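 active = inhibition above the mean of all tested compounds plus 3 SD, set per campaign, cut at about 25% in these data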;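 also: 0% = DMSO with enzyme and 100% = buffer with substrate but no TDP2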
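Assay system: recombinant human TDP2 / Reagent: T5PNP substrate at 5 mM, a TopII-DNA adduct mimic / Measured by: epi absorbance from released p-nitrophenol / Evaluation: % inhibition relative to enzyme-containing and enzyme-free wells / Control set: enzyme-free and DMSO wells / Replicates: each compound tested once, singlicate / Schedule: enzyme reaction with compound for 2 h at 37 °C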
IN multimer act: HIV-1 IN multimer formation enhancers, counter-screen for LEDGF/p75 integration inhibitor project, biochemical, TR-FRET | shares compounds with LEDGF integ inh | TR-FRET HIV-1 integrase multimerization | activation, % at 7.7 µM | 2,000 tested, 17% active | AID 1053131, 2014; in the data active = activation above about 8.9%
TR-FRET interf: TR-FRET optical interference artefacts, confirmation, artefact control for LEDGF/p75-dependent integration inhibitor project, biochemical, HIV-1 IN multimerization | shares compounds with LEDGF integ inh | TR-FRET optical interference counterscreen | inhibition, % at 7.7 µM | 2,000 tested, under 10 active | AID 1053135, 2014;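 active = inhibition above the mean over all tested compounds plus 3 SD, which no compound reached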;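 also: 0% = integrase with antibodies and DMSO and 100% = antibodies without integrase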
LEDGF integ conf: inhibitors of HIV-1 IN-LEDGF/p75 DNA integration, confirmation, biochemical, TR-FRET | shares compounds with LEDGF integ inh | TR-FRET LEDGF/p75-dependent HIV-1 integration | inhibition, % at 3.7 µM | 2,000 tested, 36% active | AID 1053136, 2014; in the data active = inhibition above about 14%
The depositor's hits bear a star; x = no result given. In the library only some 1.8% were active in any assay of this set; here they are far more common.

SMILES | LEDGF integ inh | UHRF1 binding | core dimer inh | MBD2 DNA inh | TDP2 inh | IN multimer act | TR-FRET interf | LEDGF integ conf
N#Cc1nc(-c2ccccc2F)oc1NCc1ccccc1 | 14* | 2 | -2 | -1 | -7 | 0 | -2 | -4
CCOC(=O)C1=C(O)/C(=C\c2ccc(CNS(=O)(=O)c3ccc(Br)cc3)o2)N=C1C | 22* | 5 | 13 | -2 | -3 | 3 | -11 | -3
O=C(NCCc1c[nH]c2ccccc12)OCc1cn(Cc2ccc(F)cc2F)nn1 | 2 | -2 | x | -2 | 4 | x | x | x
O=C(COC(=O)/C=C/c1cccc(C(F)(F)F)c1)NC(=O)NCc1ccco1 | 4 | 0 | x | -6 | -1 | x | x | x
O=C(Nc1scc(-c2ccccc2)c1C(=O)O)c1ccc(F)cc1 | 14* | 5 | 12 | 2 | -3 | 0 | 3 | 5
CCOC(=O)c1sc(NC(=O)C2CC2)cc1C | 2 | 2 | -19 | -2 | -10 | x | x | x
O=C(N/N=C\C=C\c1ccc([N+](=O)[O-])o1)c1cccs1 | 36* | 43* | x | 9 | -16 | 11* | -38 | 57*
O=C(NC(Cc1ccccc1)C(=O)O)/C(=C\c1ccco1)NC(=O)c1ccccc1Br (configuration not stated) | 16* | 0 | -7 | 1 | -11 | 0 | -2 | 1
Cc1ccc(S(=O)(=O)N(C)c2ccccc2C(=O)Nc2c(F)cccc2F)cc1 | 36* | 0 | 6 | -2 | 7 | 1 | -4 | -7
COC(=O)C1CN(C2CCCC2)CCS(=O)(=O)N1Cc1cn(Cc2ccc(Cl)cc2)nn1 (configuration not stated) | 5 | 9 | x | 6 | 4 | x | x | x
Cn1c(NC(=O)c2ccco2)cc(=O)n(C)c1=O | 24* | -3 | -4 | -4 | 0 | 0 | -1 | -4
COc1ccc(N2CCN(CCCNC(=O)CCc3cccc(Cl)c3)CC2)cc1 | 1 | 2 | x | 0 | 3 | x | x | x
COCC(=O)OC1CCn2c1nc1c2C(=O)C(C)=C(NC(C)=O)C1=O (configuration not stated) | 16* | 13 | x | -3 | 89* | 6 | -21 | 58*
CCOC(=O)C1=C(c2ccccc2)N=c2s/c(=C\c3ccco3)c(=O)n2C1c1cccs1 (configuration not stated) | 16* | 8 | 69* | 5 | -1 | 1 | -7 | 23*
COc1ccccc1N1CCN(Cc2cc(=O)n3ccsc3n2)CC1 | 1 | -2 | 2 | 7 | 1 | x | x | x
S=c1nc(-c2ccccc2)[nH]c2ccc(Br)cc12 | 1 | -2 | 42 | 6 | 5 | x | x | x
O=C(NCCc1ccccc1Cl)[C@@H]1CCCN1C(=O)[C@H](Cc1cccnc1)NC(=O)N1CCOCC1 | -4 | 2 | x | -1 | 2 | x | x | x
N#CCC[C@@H]1CC[C@]2(CCCN(C(=O)c3ccco3)C2)O1 | 2 | 0 | x | 4 | 2 | x | x | x
Cc1ccc(O)c(N=Cc2cc(Cc3ccccc3)cc([N+](=O)[O-])c2O)c1 | 19* | -6 | x | -16 | -23 | 3 | -15 | 46*
